ChEMBL document CHEMBL1144645, “The discovery of highly selective erbB2 (Her2) inhibitors for the treatment of cancer” (Bioorg Med Chem Lett, 2007)

What was measured:
[1] = target: Epidermal growth factor receptor and ErbB2 (HER1 and HER2) (Homo sapiens) (UniProt P04626+P00533); experiment: Selectivity for erbB2 over EGFR; format: protein assay
Method in brief: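 Cell selectivity: IC50 ratio between two NIH3T3 lines run under identical conditions, one carrying human EGFR and one carrying the EGFR-extracellular/erbB2-intracellular chimera. Each line takes 2 h inhibitor, then 15 min human recombinant EGF. Phosphotyrosine measured with HRP-PY-54 and TMB at 450 nm.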

[2] = target: T1, Receptor tyrosine-protein kinase erbB-2 (Homo sapiens, UniProt P04626); experiment: Inhibition of erbB2 expressed in Sf9 cells
Method in brief: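 GST-tagged erbB2 intracellular domain (residues 675–1255) made in baculovirus/Sf9 and purified; ~15 ng enzyme phosphorylates poly(Glu,Tyr) with 1 mM ATP plus inhibitor over 6 min. Phosphotyrosine detected by HRP-PY-54 antibody and TMB, A450. IC50 is the mean of at least two experiments.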

[3] = target: T1, Receptor tyrosine-protein kinase erbB-2; experiment: Inhibition of erbB2 in NH3T3 cells; format: cell-based
Method in brief: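 NIH3T3 cells expressing a chimera of EGFR extracellular and erbB2 intracellular domains are plated, exposed to inhibitor for 2 h, then stimulated with human recombinant EGF for 15 min. Receptor phosphotyrosine read with HRP-PY-54 antibody and TMB, A450. IC50 is the mean of at least two experiments.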

[4] = Bioavailability in rat at 5 mg/kg, po; format: ADME, organism-based; details: in vivo
Method in brief: (§1)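 Single 2 mg/kg IV dose (HCl salt) to define clearance, volume of distribution and half-life; oral arm given 5 mg/kg in 0.5% methylcellulose to derive bioavailability (F).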

[5] = Half life in rat at 2 mg/kg, iv after 1 hr; format: ADME, organism-based; design: dose 2 mg/kg, route intravenous; details: in vivo; method in brief: as §1
[6] = Volume of distribution in rat at 2 mg/kg, iv; format: ADME, organism-based; design: dose 2 mg/kg, route intravenous; details: in vivo, read-out: Vdss; method in brief: as §1
[7] = Clearance in rat at 2 mg/kg, iv; format: ADME, organism-based; design: dose 2 mg/kg, route intravenous; details: in vivo; method in brief: as §1

T1 sequence (P04626 whole entry, the tested form may be a part): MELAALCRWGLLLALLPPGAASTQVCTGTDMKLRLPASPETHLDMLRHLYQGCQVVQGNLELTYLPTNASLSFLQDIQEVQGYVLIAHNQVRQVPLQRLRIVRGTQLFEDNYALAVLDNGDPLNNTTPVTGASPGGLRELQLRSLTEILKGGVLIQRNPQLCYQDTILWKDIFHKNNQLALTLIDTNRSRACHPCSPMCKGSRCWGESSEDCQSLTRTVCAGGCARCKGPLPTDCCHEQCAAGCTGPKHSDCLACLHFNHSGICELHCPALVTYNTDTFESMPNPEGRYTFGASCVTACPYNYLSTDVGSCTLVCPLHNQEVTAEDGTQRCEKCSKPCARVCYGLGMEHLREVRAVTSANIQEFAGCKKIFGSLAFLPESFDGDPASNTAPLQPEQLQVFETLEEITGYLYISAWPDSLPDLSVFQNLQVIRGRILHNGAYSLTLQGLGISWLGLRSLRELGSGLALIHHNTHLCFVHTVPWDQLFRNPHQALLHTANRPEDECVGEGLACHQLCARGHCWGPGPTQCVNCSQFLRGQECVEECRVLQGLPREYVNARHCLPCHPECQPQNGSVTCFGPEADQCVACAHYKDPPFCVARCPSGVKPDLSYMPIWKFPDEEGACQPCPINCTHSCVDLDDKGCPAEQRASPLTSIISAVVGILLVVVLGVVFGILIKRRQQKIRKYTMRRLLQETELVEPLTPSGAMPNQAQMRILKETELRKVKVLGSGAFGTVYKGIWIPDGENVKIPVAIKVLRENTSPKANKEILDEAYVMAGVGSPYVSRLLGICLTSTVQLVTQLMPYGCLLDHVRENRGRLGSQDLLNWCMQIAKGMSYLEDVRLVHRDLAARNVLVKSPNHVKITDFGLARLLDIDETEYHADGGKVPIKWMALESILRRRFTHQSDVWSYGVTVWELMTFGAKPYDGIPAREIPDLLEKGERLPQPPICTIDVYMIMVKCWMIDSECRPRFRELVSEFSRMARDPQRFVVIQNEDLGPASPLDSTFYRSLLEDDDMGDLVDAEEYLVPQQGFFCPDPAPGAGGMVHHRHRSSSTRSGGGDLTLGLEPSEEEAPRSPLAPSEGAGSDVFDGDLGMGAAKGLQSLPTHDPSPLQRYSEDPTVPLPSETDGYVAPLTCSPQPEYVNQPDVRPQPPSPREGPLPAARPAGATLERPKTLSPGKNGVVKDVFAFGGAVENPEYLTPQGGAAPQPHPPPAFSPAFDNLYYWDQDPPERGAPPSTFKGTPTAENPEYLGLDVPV

Row | Compound | Selectivity ratio [1] | IC50 [2] [nM] | IC50 [3] [nM] | bioavailability [4] [%] | half-life [5] [h] | Vd [6] [L/kg] | clearance [7] [mL/min/kg]
1 | COCC(=O)NCC#Cc1ccc2ncnc(Nc3ccc(OC4CCN(C(=O)CC(C)(C)C)CC4)c(C)c3)c2c1 | 400 | 94 | 16 |  |  |  | 
2 | CNC(=O)c1ccc(Oc2ccc(Nc3ncnc4ccc(C#CCNC(=O)COC)cc34)cc2C)cc1 |  | > 10000 |  |  |  |  | 
3 | COCC(=O)NCC#Cc1ccc2ncnc(Nc3ccc(OC4CCN(C(=O)C5CCC5)CC4)c(C)c3)c2c1 | > 200 | 150 | 51 |  |  |  | 
4 | COCCOc1ccc2ncnc(Nc3ccc(OC4CCN(C(=O)CC(C)(C)C)CC4)c(C)c3)c2c1 | > 500 | 120 | 19 |  |  |  | 
5 | COCC(=O)NCC#Cc1ccc2ncnc(Nc3ccc(Oc4ccc(C(=O)Nc5ccccc5)cc4)c(C)c3)c2c1 |  | > 10000 |  |  |  |  | 
6 | COCC(=O)NCC#Cc1ccc2ncnc(Nc3ccc(Oc4cccc(C(=O)NCC(C)(C)C)c4)c(C)c3)c2c1 | 91 | 130 | 110 |  |  |  | 
7 | COCC(=O)NCC#Cc1ccc2ncnc(Nc3ccc(OC4CCN(C(=O)Nc5c(F)cccc5F)CC4)c(C)c3)c2c1 | > 53 | 76 | 190 |  |  |  | 
8 | COCC(=O)NCC#Cc1ccc2ncnc(Nc3ccc(OC4CCN(C)CC4)c(C)c3)c2c1 |  | > 10000 |  |  |  |  | 
9 | COCC(=O)NCC#Cc1ccc2ncnc(Nc3ccc(Oc4cccc(C(=O)NC5CCC5)c4)c(C)c3)c2c1 | > 64 | 230 | 160 |  |  |  | 
10 | COCC(=O)NCC#Cc1ccc2ncnc(Nc3ccc(Oc4ccc(C(=O)NC(C)(C)C)cc4)c(C)c3)c2c1 |  | > 10000 |  |  |  |  | 
11 | COCC(=O)NCC#Cc1ccc2ncnc(Nc3ccc(OC4CCN(C(=O)C5CCCO5)CC4)c(C)c3)c2c1 (stereo unspecified) |  | 550 | 2900 |  |  |  | 
12 | COCC(=O)NCC#Cc1ccc2ncnc(Nc3ccc(Oc4cccc(C(=O)N(C)C)c4)c(C)c3)c2c1 |  | > 10000 |  |  |  |  | 
13 | COCC(=O)NCC#Cc1ccc2ncnc(Nc3ccc(OC4CCN(C(=O)COC)CC4)c(C)c3)c2c1 |  | > 10000 |  |  |  |  | 
14 | COCC(=O)NCC#Cc1ccc2ncnc(Nc3ccc(OC4CCN(C(=O)c5cccc(Cl)c5)CC4)c(C)c3)c2c1 | 92 | 210 | 75 |  |  |  | 
15 | COCC(=O)NCC#Cc1ccc2ncnc(Nc3ccc(OC4CCNCC4)c(C)c3)c2c1 |  | > 10000 |  |  |  |  | 
16 | COCC(=O)NCC#Cc1ccc2ncnc(Nc3ccc(Oc4ccc(C(=O)N(C)C)cc4)c(C)c3)c2c1 |  | > 10000 |  |  |  |  | 
17 | CNC(=O)c1cccc(Oc2ccc(Nc3ncnc4ccc(C#CCNC(=O)COC)cc34)cc2C)c1 |  | > 10000 |  |  |  |  | 
18 | Cc1cc(Nc2ncnc3cnc(NCCN4CCOCC4)cc23)ccc1Oc1ccc(C(=O)NCC(C)(C)C)cc1 | 230 | 280 | 15 |  |  |  | 
19 | COc1ccc2ncnc(Nc3ccc(OC4CCN(C(=O)CC(C)(C)C)CC4)c(C)c3)c2c1 |  | 96 |  |  |  |  | 
20 | COc1cc2ncnc(Nc3ccc(Oc4ccc(C(=O)NCC(C)(C)C)cc4)c(C)c3)c2cc1OC | 1 | 77 | 310 |  |  |  | 
21 | Cc1cc(Nc2ncnc3cnc(N4CCN(C)CC4)cc23)ccc1Oc1ccc(C(=O)NCC(C)(C)C)cc1 | > 660 | 130 | 15 |  |  |  | 
22 | COCC(=O)NCC#Cc1ccc2ncnc(Nc3ccc(Oc4ccc(C(=O)NCC(C)(C)C)cc4)c(C)c3)c2c1 | 200 | 140 | 23 |  |  |  | 
23 | COc1cc2ncnc(Nc3ccc(OC4CCN(C(=O)CC(C)(C)C)CC4)c(C)c3)c2cc1OC | > 130 | 100 | 76 |  |  |  | 
24 | COCCOc1cc2ncnc(Nc3ccc(OC4CCN(C(=O)CC(C)(C)C)CC4)c(C)c3)c2cc1OCCOC | 11 | 260 | 530 |  |  |  | 
25 | COCCOc1cc2ncnc(Nc3ccc(OC4CCN(C(=O)C5CCCC5)CC4)c(C)c3)c2cc1OCCOC | > 19 | 77 | 530 |  |  |  | 
26 | COCC(=O)NCC#Cc1ccc2ncnc(Nc3ccc(Oc4cccc(C(=O)Nc5ccccc5)c4)c(C)c3)c2c1 |  | 140 |  |  |  |  | 
27 | COCCOc1cc2ncnc(Nc3ccc(OC4CCN(C(=O)Nc5c(F)cccc5F)CC4)c(C)c3)c2cc1OCCOC | 6.5 | 230 | 840 |  |  |  | 
28 | COCC(=O)NCC#Cc1ccc2ncnc(Nc3ccc(OC4CCN(C(C)=O)CC4)c(C)c3)c2c1 |  | > 10000 |  |  |  |  | 

The remaining lines, values ahead:

Row | Selectivity ratio [1] | IC50 [2] [nM] | IC50 [3] [nM] | bioavailability [4] [%] | half-life [5] [h] | Vd [6] [L/kg] | clearance [7] [mL/min/kg] | Compound
29 | > 100 | 36 | < 10 |  |  |  |  | Cc1cc(Nc2ncnc3cnc(N4CCCC4)cc23)ccc1Oc1ccc(C(=O)NCC(C)(C)C)cc1
30 | 68 | 21 | 20 |  |  |  |  | Cc1cc(Nc2ncnc3cnc(N(C)C)cc23)ccc1OC1CCN(C(=O)Nc2c(F)cccc2F)CC1
31 | > 300 | 27 | 33 |  |  |  |  | COCCOc1ccc2ncnc(Nc3ccc(OC4CCN(C(=O)Nc5c(F)cccc5F)CC4)c(C)c3)c2c1
32 | 11 | 46 | 250 |  |  |  |  | COc1ccc2ncnc(Nc3ccc(OC4CCN(C(=O)Nc5c(F)cccc5F)CC4)c(C)c3)c2c1
33 | 23 | 19 | 67 |  |  |  |  | COc1cc2ncnc(Nc3ccc(OC4CCN(C(=O)Nc5c(F)cccc5F)CC4)c(C)c3)c2cc1OC
34 | 25 | 25 | 180 |  |  |  |  | CNc1cc2c(Nc3ccc(OC4CCN(C(=O)Nc5c(F)cccc5F)CC4)c(C)c3)ncnc2cn1
35 | > 350 | 44 | 29 |  |  |  |  | COCCOc1ccc2ncnc(Nc3ccc(OC4CCN(C(=O)C5CCCC5)CC4)c(C)c3)c2c1
36 | > 1000 | 23 | < 10 |  |  |  |  | Cc1cc(Nc2ncnc3cnc(N4CCOCC4)cc23)ccc1OC1CCN(C(=O)CC(C)(C)C)CC1
37 | 32 | 55 | 55 |  |  |  |  | Cc1cc(Nc2ncnc3ccc(OCCCN4CCOCC4)cc23)ccc1OC1CCN(C(=O)Nc2c(F)cccc2F)CC1
38 | > 230 | 51 | < 10 |  |  |  |  | Cc1cc(Nc2ncnc3cnc(N(C)C)cc23)ccc1OC1CCN(C(=O)CC(C)(C)C)CC1
39 | 250 | 18 | 30 |  |  |  |  | COCC(=O)NCC#Cc1ccc2ncnc(Nc3ccc(Oc4cccc(C(=O)NC(C)(C)C)c4)c(C)c3)c2c1
40 | 230 | 30 | 13 |  |  |  |  | CNc1cc2c(Nc3ccc(Oc4ccc(C(=O)NCC(C)(C)C)cc4)c(C)c3)ncnc2cn1
41 | > 300 | 18 | 33 | 54 | 1 | 0.2 | 2.5 | Cc1cc(Nc2ncnc3cnc(N4CCOCC4)cc23)ccc1OC1CCN(C(=O)C2CCCC2)CC1
42 | > 290 | 75 | 34 |  |  |  |  | Cc1cc(Nc2ncnc3ccc(OCCCN4CCOCC4)cc23)ccc1OC1CCN(C(=O)CC(C)(C)C)CC1
43 | 210 | 7 | 16 |  |  |  |  | Cc1cc(Nc2ncnc3cnc(N4CCOCC4)cc23)ccc1OC1CCN(C(=O)Nc2c(F)cccc2F)CC1
44 | > 770 | 48 | < 10 |  |  |  |  | Cc1cc(Nc2ncnc3cnc(N(C)C)cc23)ccc1Oc1ccc(C(=O)NCC(C)(C)C)cc1
